pIC50: −log10 of the molar value. Blank lines part the entries; values can stand above or below the compound they belong to.
Experiments:
Escherichia coli [1] = test: Inhibition of Escherichia coli MurD ligase assessed as residual activity at 250 uM by colorimetry; values are per cent of control
[2] = Inhibition of Escherichia coli MurD ligase assessed as residual activity by colorimetry
Summary of the method: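 Malachite green orthophosphate detection with purified E. coli MurD. Substrates 80 μM UDP-MurNAc-L-Ala, 100 μM D-Glu, 400 μM ATP; 5% DMSO final. Incubated 37 C for 15 min, A650 read. IC50 from seven concentrations run in triplicate.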

[3] = Inhibition of Escherichia coli MurD ligase assessed as conversion of D-[14C]Glu to UDP-MurNac-L-Ala by radioactivity assay
Summary of the method: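 Incubated 37 C for 30 min, stopped with acetic acid. Substrate and product separated by TLC and quantified by radioactivity scanning. IC50 from residual activities at seven concentrations.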

Escherichia coli [4] = test: Antimicrobial activity against Escherichia coli ATCC 25922 by microdilution method; format: functional; conditions: in the assay text read “macrodilution” for “microdilution”
Summary of the method: (§1)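 Broth macrodilution in cation-adjusted Mueller–Hinton broth. Stock 2 mg/mL in DMSO, serially diluted to final 0.016–128 μg/mL. Inoculum from four colonies of a fresh overnight culture, adjusted to 0.5 McFarland and diluted to approximately 10^5 CFU/mL, then mixed 1:1 with drug. Incubated 35 C for 18–24 h. MIC is the lowest concentration giving complete inhibition of visible growth. QC with S. aureus ATCC 29213 and gentamicin.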

Pseudomonas aeruginosa = test: Antimicrobial activity against Pseudomonas aeruginosa ATCC 27853 by microdilution method; format: functional; conditions: in the assay text read “macrodilution” for “microdilution”
Summary of the method: as §1

Staphylococcus aureus = test: Antimicrobial activity against Staphylococcus aureus ATCC 29213 by microdilution method; format: functional; conditions: in the assay text read “macrodilution” for “microdilution”
Summary of the method: as §1

Enterococcus faecalis = test: Antimicrobial activity against Enterococcus faecalis ATCC 29212 by macrodilution method

Compound: O=C(O)CC[C@H](NC(=O)c1ccc(CNc2cccc(/C=C3\SC(=O)NC3=O)c2)cc1)C(=O)O
residual activity (Escherichia coli [1]): 87%

Compound: O=C(O)CC[C@@H](NC(=O)c1ccc(CNc2cccc(/C=C3\SC(=S)NC3=O)c2)cc1)C(=O)O
MIC (Escherichia coli [4]): > 128 µg/mL
pIC50 [2]: 3.76
MIC (Pseudomonas aeruginosa): > 128 µg/mL
MIC (Staphylococcus aureus): > 128 µg/mL
MIC (Enterococcus faecalis): > 128 µg/mL

Compound: O=C(O)CC[C@@H](NC(=O)c1ccc(CNc2cccc(/C=C3\SC(=O)NC3=O)c2)cc1)C(=O)O
residual activity (Escherichia coli [1]): 85%

Compound: O=C(O)CC[C@@H](NC(=O)c1ccc(CNc2ccc(/C=C3\SC(=O)NC3=O)cc2)cc1)C(=O)O
residual activity (Escherichia coli [1]): 70%

Compound: O=C(O)CC[C@H](NC(=O)c1ccc(CNc2ccc(/C=C3\SC(=O)NC3=O)cc2)cc1)C(=O)O
residual activity (Escherichia coli [1]): 88%

Second part, the compound after the results:

residual activity (Escherichia coli [1]): 74%
Compound: O=C(O)CC[C@@H](NC(=O)c1ccc(CNc2ccc(/C=C3\SC(=S)NC3=O)cc2)cc1)C(=O)O

residual activity (Escherichia coli [1]): 87%
Compound: O=C(O)CC[C@@H](NC(=O)c1cccc(CNc2cccc(/C=C3\SC(=O)NC3=O)c2)c1)C(=O)O

residual activity (Escherichia coli [1]): 68%
Compound: O=C(O)CC[C@H](NC(=O)c1ccc(CNc2ccc(/C=C3\SC(=S)NC3=O)cc2)cc1)C(=O)O

pIC50 [2]: 3.69
Compound: O=C(O)CC[C@H](NC(=O)c1ccc(CNc2cccc(/C=C3\SC(=S)NC3=O)c2)cc1)C(=O)O

residual activity (Escherichia coli [1]): 39%
Compound: O=C(O)CC[C@@H](NC(=O)c1cccc(CNc2cccc(/C=C3\SC(=S)NC3=O)c2)c1)C(=O)O

pIC50 [3]: 4.46
Compound: O=C(O)CC[C@@H](NC(=O)c1cccc(CNc2ccc(/C=C3\SC(=O)NC3=O)cc2)c1)C(=O)O

MIC (Escherichia coli [4]): > 128 µg/mL
pIC50 [2]: 4.35
MIC (Pseudomonas aeruginosa): > 128 µg/mL
MIC (Staphylococcus aureus): > 128 µg/mL
MIC (Enterococcus faecalis): > 128 µg/mL
pIC50 [3]: 4.31
Compound: O=C(O)CC[C@@H](NC(=O)c1cccc(CNc2ccc(/C=C3\SC(=S)NC3=O)cc2)c1)C(=O)O

Reference: ChEMBL document CHEMBL1240528, “Discovery of novel 5-benzylidenerhodanine and 5-benzylidenethiazolidine-2,4-dione inhibitors of MurD ligase” (J Med Chem, 2010)
